Test results taken from ChEMBL document CHEMBL1140245, “Identification of antitumor activity of pyrazole oxime ethers” (Bioorg Med Chem Lett, 2005).
Converted amounts (≈) assume the structure as drawn.

What was measured:
HCT-15 = experiment: Cytotoxic activity against HCT15 cell line (human colon solid tumor cell line); assay type: functional, cell-based
SK-MEL-2 = experiment: Cytotoxic activity against SKMEL-2 cell line; assay type: functional, cell-based, Homo sapiens
A549 [1] = experiment: Cytotoxic activity against A549 cell line (non-small cell lung carcinoma); assay type: functional, cell-based, Homo sapiens
SK-OV-3 = experiment: Cytotoxic activity against SKOV-3 cell line (human solid ovarian tumor cell line); assay type: functional, cell-based
XF498 = experiment: Cytotoxic activity against XF498 cell line (human CNS solid tumor); assay type: functional, cell-based
HepG2 = experiment: In vitro antiproliferative activity against HepG2 cell line (human liver tumor) at 1 uM concentration; assay type: functional
Procedure, shortened: (§1)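 Each cell line was exposed to test compound at a single concentration of 1 µM, and activity was reported as percent inhibition.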

MKN-45 = experiment: In vitro antiproliferative activity against MKN45 cell line (human stomach tumor) at 1 uM concentration; assay type: functional; procedure, shortened: as §1
MCF7 = experiment: In vitro antiproliferative activity against MCF-7 cell line (human breast tumor) at 1 uM concentration; assay type: functional; procedure, shortened: as §1
A549 [2] = experiment: In vitro antiproliferative activity against A549 cell line (human lung tumor) at 1 uM concentration; assay type: functional; procedure, shortened: as §1
[3] = Homo sapiens, HCT-15, read-out: IC50
[4] = Homo sapiens, SK-MEL-2, read-out: IC50
[5] = Homo sapiens, A549, read-out: IC50
[6] = Homo sapiens, SK-OV-3, read-out: IC50
[7] = Homo sapiens, XF498, read-out: IC50

| Compound | IC50 (HCT-15; [3]) [mg/L] | IC50 (SK-MEL-2; [4]) [mg/L] | IC50 (A549 [1]; [5]) [mg/L] | IC50 (SK-OV-3; [6]) [mg/L] | IC50 (XF498; [7]) [mg/L] | inhibition at 1 µM (HepG2) [%] | inhibition at 1 µM (MKN-45) [%] | inhibition at 1 µM (MCF7) [%] | inhibition at 1 µM (A549 [2]) [%] | also measured |
| --- | --- | --- | --- | --- | --- | --- | --- | --- | --- | --- |
| Cc1nn(C)c(Oc2ccc(Cl)cc2)c1/C=N/OCc1ccc(C(=O)OC(C)(C)C)cc1 | 0.01 (≈ 0.0219 µM) | 18.8 (≈ 41.2 µM) | 0.1 (≈ 0.219 µM) | 0.28 (≈ 0.614 µM) | 0.02 (≈ 0.0439 µM) |  |  |  |  |  |
| Cc1ccc(CO/N=C/c2c(C)nn(C)c2Oc2ccc(Cl)cc2)cc1 |  |  |  |  |  | 31.3 | 30.4 | 30.7 | 50 |  |
| Cc1nn(C)c(Oc2ccccc2)c1/C=N/OCCN1CCOCC1 |  |  |  |  |  | -40.5 | -28 | 5.4 | -19.4 |  |
| Cc1nn(C)c(Oc2ccccc2)c1/C=N/OCCN1CCN(Cc2ccc(C(F)(F)F)cc2)CC1 |  |  |  |  |  | 14.4 | 15.4 | 37.7 | 39.7 |  |
| Cc1nn(-c2ccccn2)c(Oc2ccccc2)c1/C=N/OCc1ccc(C(=O)OC(C)(C)C)cc1 |  |  |  |  |  | -25.1 | -9.8 | -14.8 | -9.1 |  |
| Cc1nn(C)c(Oc2ccccc2)c1/C=N/OCCN1CCCCC1 |  |  |  |  |  | -29 | -22.5 | 3.2 | -9.9 |  |
| Cc1ccc(CO/N=C/c2c(C)nn(C)c2Oc2ccccc2)cc1 |  |  |  |  |  | 8.4 | 17.9 | 38.2 | 29.1 |  |
| Cc1nn(-c2ccccc2)c(Oc2ccc(Cl)cc2)c1/C=N/OCc1ccc(C(=O)OC(C)(C)C)cc1 |  |  |  |  |  | -31.1 | -9.9 | -8.4 | -6.1 |  |
| Cc1nn(C)c(-n2cccn2)c1/C=N/OCc1ccc(C(=O)OC(C)(C)C)cc1 | 3.63 (≈ 9.18 µM) | 28.8 (≈ 72.8 µM) | 2.49 (≈ 6.3 µM) | 9.63 (≈ 24.4 µM) | 5.51 (≈ 13.9 µM) |  |  |  |  |  |
| CC(C)c1nn(-c2ccccc2)c(Oc2ccc(Cl)cc2)c1/C=N/OCc1ccc(C(=O)OC(C)(C)C)cc1 |  |  |  |  |  | -14.7 | -27 | -4.9 | -10 |  |
| COC(=O)c1ccc(CO/N=C/c2c(C)nn(C)c2Oc2ccc(Cl)cc2)cc1 |  |  |  |  |  | 20.3 | 26.1 | 33.6 | 49.9 |  |
| CCOC(=O)c1ccc(CO/N=C/c2c(C)nn(C)c2Oc2ccc(Cl)cc2)cc1 |  |  |  |  |  | 27.4 | 20.9 | 33.9 | 48.2 |  |
| Cc1nn(C)c(Oc2ccccc2)c1/C=N/OCc1cccc(-c2ccccc2)c1C |  |  |  |  |  | -13.2 | -12.1 | 24.4 | 5 |  |
| Cc1nn(C)c(N2CCOCC2)c1/C=N/OCc1ccc(C(=O)OC(C)(C)C)cc1 | 1.83 (≈ 4.41 µM) | 16.7 (≈ 40.3 µM) | 0.39 (≈ 0.941 µM) | 8.87 (≈ 21.4 µM) | 1.04 (≈ 2.51 µM) |  |  |  |  |  |
| Cc1nn(C)c(Oc2ccccc2)c1/C=N/OCCN(C)C |  |  |  |  |  | -36.1 | -29 | 8.9 | -5.9 |  |
| Cc1nn(C)c(Oc2ccc(Cl)cc2)c1/C=N/OCc1ccc([N+](=O)[O-])cc1 |  |  |  |  |  | 18.4 | 24.6 | 27.1 | 39.6 |  |
| Cc1nn(C)c(Oc2ccc(Cl)cc2)c1/C=N/OCc1ccc(C(F)(F)F)cc1 |  |  |  |  |  | 20.6 | 27.6 | 16.4 | 50.9 |  |
| COc1cccc(CO/N=C/c2c(C)nn(C)c2Oc2ccccc2)c1 |  |  |  |  |  | -41.2 | -19.6 | 8.4 | 1 |  |

| Compound | IC50 (HCT-15; [3]) [mg/L] | IC50 (SK-MEL-2; [4]) [mg/L] | IC50 (A549 [1]; [5]) [mg/L] | IC50 (SK-OV-3; [6]) [mg/L] | IC50 (XF498; [7]) [mg/L] | inhibition at 1 µM (HepG2) [%] | inhibition at 1 µM (MKN-45) [%] | inhibition at 1 µM (MCF7) [%] | inhibition at 1 µM (A549 [2]) [%] | also measured |
| --- | --- | --- | --- | --- | --- | --- | --- | --- | --- | --- |
| Cc1nn(C)c(Sc2ccccc2)c1/C=N/OCc1ccc(C(=O)OC(C)(C)C)cc1 | 0.26 (≈ 0.594 µM) | 4.91 (≈ 11.2 µM) | 0.13 (≈ 0.297 µM) | 0.92 (≈ 2.1 µM) | 0.28 (≈ 0.64 µM) |  |  |  |  |  |
| CCOC(=O)c1ccc(CO/N=C/c2c(C)nn(-c3ccccc3)c2Oc2ccc(Cl)cc2)cc1 |  |  |  |  |  | -31.8 | -17.8 | 12 | -9.9 |  |
| Cc1nn(C)c(Oc2ccccc2)c1/C=N/OCCN1CCCC1 |  |  |  |  |  | -25 | -24.2 | 7.7 | -8.2 |  |
| Cc1nn(C)c(-n2ccnc2)c1/C=N/OCc1ccc(C(=O)OC(C)(C)C)cc1 | 8.67 (≈ 21.9 µM) | 9.35 (≈ 23.6 µM) | 5.93 (≈ 15 µM) | 14.1 (≈ 35.6 µM) | 8.15 (≈ 20.6 µM) |  |  |  |  |  |
| Cc1nn(C)c(-n2ccc3ccccc32)c1/C=N/OCc1ccc(C(=O)OC(C)(C)C)cc1 | 1.57 (≈ 3.53 µM) | 26.5 (≈ 59.6 µM) | 0.43 (≈ 0.967 µM) | 2.07 (≈ 4.66 µM) | 1.61 (≈ 3.62 µM) |  |  |  |  |  |
| Cc1nn(C)c(Oc2ccccc2)c1/C=N/OCc1ccc([N+](=O)[O-])cc1 |  |  |  |  |  | -2.8 | 18.3 | 24 | 39.4 |  |
| Cc1nn(C)c(Oc2ccccc2)c1/C=N/OCCN1CCN(Cc2ccc(C(=O)OC(C)(C)C)cc2)CC1 |  |  |  |  |  | 19.8 | 19.2 | 32 | 44.7 |  |
| Cc1nn(C)c(Oc2ccccc2)c1/C=N/OCCN1CCN(Cc2ccccc2)CC1 |  |  |  |  |  | 6.7 | 10.5 | 23.4 | 28.4 |  |
| Cc1nn(C)c(Oc2ccccc2)c1/C=N/OCc1ccc(C(F)(F)F)cc1 |  |  |  |  |  | 5.8 | 11 | 30.5 | 34.7 |  |
| Cc1c(CO/N=C/c2c(-c3ccccc3)nn(-c3ccccc3)c2Oc2ccc(Cl)cc2)cccc1-c1ccccc1 |  |  |  |  |  | -14.8 | -15 | -17.5 | -10.1 |  |
| Cc1nn(C)c(-n2cccc2)c1/C=N/OCc1ccc(C(=O)OC(C)(C)C)cc1 | 2.48 (≈ 6.29 µM) | 24.9 (≈ 63.1 µM) | 1.64 (≈ 4.16 µM) | 3.91 (≈ 9.91 µM) | 2.67 (≈ 6.77 µM) |  |  |  |  |  |
| COc1ccc(CO/N=C/c2c(C)nn(C)c2Oc2ccc(Cl)cc2)cc1 |  |  |  |  |  | 13.9 | 28.1 | 37 | 43.9 |  |
| CC(C)c1nn(-c2ccccc2)c(Oc2ccc(Cl)cc2)c1/C=N/OCc1ccc(C(F)(F)F)cc1 |  |  |  |  |  | -2.2 | -15.4 | -1.9 | -12.1 |  |
| Cc1nn(C)c(N(C)C)c1/C=N/OCc1ccc(C(=O)OC(C)(C)C)cc1 | 6.22 (≈ 16.7 µM) | 23.9 (≈ 64.3 µM) | 2.76 (≈ 7.41 µM) | 9.06 (≈ 24.3 µM) | 3.87 (≈ 10.4 µM) |  |  |  |  |  |
| Cc1nn(C)c(N2CCCC2)c1/C=N/OCc1ccc(C(=O)OC(C)(C)C)cc1 | 0.1 (≈ 0.251 µM) | 14.4 (≈ 36.2 µM) | 0.13 (≈ 0.326 µM) | 3.19 (≈ 8 µM) | 0.12 (≈ 0.301 µM) |  |  |  |  |  |
| COc1cccc2c1C(=O)c1c(O)c3c(c(O)c1C2=O)C[C@@](O)(C(=O)CO)C[C@@H]3O[C@H]1C[C@H](N)[C@H](O)[C@H](C)O1 [DOXORUBICIN] | 0.28 (≈ 0.515 µM) | 0.07 (≈ 0.129 µM) | 0.05 (≈ 0.092 µM) | 0.09 (≈ 0.166 µM) | 0.09 (≈ 0.166 µM) |  |  |  |  |  |
| Cc1nn(C)c(Oc2ccccc2)c1/C=N/OCc1ccc(C(=O)OC(C)(C)C)cc1 [FENPYROXYMATE] | 0.02 (≈ 0.0474 µM) | 13.3 (≈ 31.5 µM) | 0.12 (≈ 0.285 µM) | 0.21 (≈ 0.498 µM) | 0.04 (≈ 0.0949 µM) |  |  |  |  |  |
| CISPLATIN |  |  |  |  |  |  |  |  |  | IC50 (HCT-15; hct-15): 6.91 mg/L; IC50 (SK-MEL-2; sk-mel-2): 3.28 mg/L; IC50 (A549 [1]; a549): 3.09 mg/L; IC50 (SK-OV-3; sk-ov-3): 3.42 mg/L; IC50 (XF498; xf498): 3.47 mg/L |
